Source: publication PMC9624299 (ACS chemical biology, 2022)

Columns and labels:
T98G cells = experiment: Cell viability assay; type: cell-based, human; conditions: for IC50 / cytotoxicity (in words): T98G
How it was run: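 T98G cells were cultured in EMEM/10% FBS/1% pen-strep at 37 °C, 5% CO2, seeded and allowed to adhere. Where indicated, cells were pretreated 3 h with the MGMT inhibitor O6BG. Test compound was then added in DMSO (1% final). After 7 days, viability was read by Alamar Blue, with raptinal 20 μM as dead control; n ≥ 3, SEM.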

linearized pBR322 DNA = experiment: DNA cross-linking/alkylation assay; type: biochemical; conditions: linearized pBR322 DNA 150 ng, 37 °C, Tris pH 8.5, 15 h, agarose gel
How it was run: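 pBR322 was linearised with EcoRI, purified and taken up in 10 mM Tris-Cl pH 8.5. DNA (150 ng) was incubated with test compound (DMSO, 5% v/v) at 37 °C for 15 h. Cisplatin and MMS served as positive controls. Samples were denatured 15 min at 4 °C in NaOH-containing sucrose/bromophenol blue buffer (no NaOH for non-denatured controls). Gels were run on 1% neutral agarose with ethidium bromide in TBE, 124 V, 1 h.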

U87 cells = experiment: Cell viability assay; type: cell-based, human; conditions: 7 days; for IC50: U87, no MGMT expression, MGMT(−)/MMR(+), Alamar Blue; for cytotoxicity (in words): U87
How it was run: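 Cells were cultured in EMEM with 10% FBS and 1% pen-strep (37 °C, 5% CO2), seeded and allowed to adhere 3 h. Test compound was added in DMSO (1% final). After 7 days of incubation, viability was read by Alamar Blue, with raptinal 20 μM as dead control. IC50 taken from dose–response curves; n ≥ 3, SEM.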

GL261 cells [1] = experiment: Quantitation of O6-guanine DNA adducts in cells; type: cell-based, mouse; conditions: 100, 300 or 500 μM, 8 h, LC–MS/MS
How it was run: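 GL261 cells were plated at 1 × 10^6 per well and exposed to test compound at 100, 300 or 500 μM (1% DMSO) for 8 h. Genomic DNA was extracted, then precipitated with sodium acetate and ethanol. DNA (10 μg) was hydrolysed to deoxynucleosides (37 °C, 6 h). O6-alkyl-dG was quantified by LC–MS/MS against a synthetic standard; n ≥ 3.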

[2] = same schedule (once-per-day over five days); cited from earlier work
GBM cell lines = experiment: Cell viability assay; type: cell-based; conditions: 7 days
How it was run: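 Panel lines were seeded and allowed to adhere 3 h, then dosed with test compound in DMSO (1% final) and incubated at 37 °C, 5% CO2 for 7 days. Viability was read by Alamar Blue, with raptinal 20 μM as dead control. IC50 values are from n ≥ 3, SEM.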

[3] = Hydrolytic stability studies; type: physicochemical; conditions: for hydrolytic stability, percentage of prodrug remaining after 2 h: HPLC
How it was run: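 Compound (100 μM) was incubated in PBS at 37 °C, pH 7.4 (also pH 7 and 8). Aliquots taken at set time points were analysed by HPLC. Peak areas were compared with t0 to give percent prodrug remaining, including at 2 h.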

[4] = aqueous solution, PBS, pH 7.4, 37 °C; cited from earlier work
A172 cells = experiment: Quantitation of O6-guanine DNA adducts in cells; type: cell-based; conditions: A172, MGMT-negative; LC–MS/MS
GL261 cells [5] = experiment: Cell viability assay, GL261; type: cell-based; conditions: Mus musculus, GL261, 168 h
How it was run: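 Cells were grown in DMEM with 10% FBS and 1% pen-strep at 37 °C, 5% CO2, seeded and allowed to adhere. After 3 h, test compound was added in DMSO (1% final). Cells were incubated 7 days, and viability was assessed by Alamar Blue, with raptinal 20 μM as dead control.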

GL261 MGMT+ cells = experiment: Cell viability assay, GL261 MGMT+; type: cell-based, mouse
D341 Med cells = experiment: Cell viability assay, D341 Med medulloblastoma; type: cell-based; conditions: Homo sapiens, 168 h
How it was run: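 D341 Med medulloblastoma cells were grown in EMEM with 20% FBS and 1% pen-strep (37 °C, 5% CO2). Cells were seeded and compound was added in DMSO (1% final) after 3 h. Incubation lasted 7 days, and viability was read by Alamar Blue, with raptinal 20 μM as dead control.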

HCT116 cells = experiment: Cell viability assay, HCT116; type: cell-based
How it was run: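 HCT116 cells were grown in RPMI with 10% FBS and 1% pen-strep (37 °C, 5% CO2), seeded and allowed to adhere. Cells were tested with or without O6BG pretreatment. Test compound was added in DMSO (1% final) after 3 h. After 7 days, viability was read by Alamar Blue, with raptinal 20 μM as dead control.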

U118MG cells = experiment: Cell viability assay, U118MG; type: cell-based; conditions: MGMT-expressing
[6] = system: Salmonella typhimurium TA100 strain; experiment: Ames test, TA100; type: cell-based; conditions: 30 μM, 5 days, no S9 activation, wells per 96
How it was run: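 TA100 S. typhimurium was grown overnight, then dispensed into 96-well plates (microplate Ames format) with test compound, growth medium and colorimetric indicator, without S9 activation. Plates were incubated 5 days, and the number of wells per plate showing revertant growth was scored by colour change.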

glioblastoma = conditions: GBM patients, TMZ added to RT; cited from earlier work
[7] = Assessment of hematological toxicity; type: in vivo, CD-1 IGS mice; conditions: mice, single 125 mg/kg IV dose, 7 days
[8] = system: Escherichia coli WP2 uvrA pKM101 strain; experiment: Ames test, WP2 uvrA pKM101; type: cell-based; conditions: 30 μM
How it was run: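 E. coli WP2 uvrA pKM101 tester strain was run in the 96-well microplate version of the Ames test following the kit maker's instructions. Test compound was added at the indicated concentrations.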

[9] = cited from earlier work
RKO cells = experiment: Cell viability assay, RKO colon cancer; type: cell-based
D54 cells = experiment: Quantitation of O6-guanine DNA adducts in cells; type: cell-based; conditions: D54, MGMT-negative; LC–MS/MS
GBM = conditions: intracranial murine model of GBM; cited from earlier work
BBB permeability = type: in vivo, CD-1 IGS mice; conditions: mice, 25 mg/kg IV, 15 min
How it was run: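 CD-1 IGS mice received 25 mg/kg by lateral tail vein in 5% DMSO, 10% Tween-20 and 85% SBE-βCD (30% w/v in water), and were killed at 15 min. Blood was taken, then mice were saline-perfused. Serum was acidified with 8.5% H3PO4. Brains were acidified (0.3% H3PO4), frozen, homogenised and centrifuged. Levels were measured by LC–MS/MS and used for brain:serum ratio; ≥3 mice/cohort.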

[10] = high MGMT expression, MGMT(+)/MMR(+), 7 days, Alamar Blue

With CC#CCn1nnc2c(C(N)=O)ncn2c1=O [Compound 19] the IC50 (T98G cells; [10]) was 110 µM, the “DNA alkylation (in words)” value (linearized pBR322 DNA) was “Trace DNA alkylation” and the “DNA interstrand cross-linking (in words)” value (linearized pBR322 DNA) was “definitively absent”. For the same compound, the IC50 (U87 cells) was 37 µM.
In the case of N.N.[Cl][Pt][Cl] [cisplatin], the “DNA interstrand cross-linking (in words)” value (linearized pBR322 DNA) is reported as “prevent the full denaturation of double-stranded DNA”.
In the case of Cn1nnc2c(C(N)=O)ncn2c1=O [TMZ, temozolomide], the “O6-alkyl-2′-deoxyguanosine adducts (O6-Me-dG for TMZ, O6-Prop-dG for CPZ)” value (GL261 cells [1]) is given as “dose-dependent increase”, the “reported MTD” value [2] is given as ~ 66 mg/kg and the “difference in IC50 values between MGMT-negative and positive cell lines” value (GBM cell lines; expanded GBM panel) is given as > 6 fold. For the same compound, the IC50 (T98G cells; Homo sapiens, 168 h) was > 550 µM, the “loss of activity in T98G relative to U87” value (T98G cells; IC50 T98G vs U87) was > 10 fold and the “effect of MGMT inhibitor pretreatment on cell death” value (T98G cells; T98G pretreated (3 h) with O6BG vs non-pretreated) was “dramatic potentiation of cell death”. For the same compound, the “hydrolytic stability, percentage of prodrug remaining after 2 h” value ([3]; PBS pH 7.4, 37 °C) was 40%, the half-life at 100 μM ([3]; PBS, pH 7.4) was ~1.5 h and the half-life in vitro [4] was 1.5 to 2 h. For the same compound, the O6-dG alkylation adducts (A172 cells) was “dose-dependent increase in methyl adducts”, the “DNA alkylation (in words)” value (linearized pBR322 DNA) was “cause DNA streaking” and the IC50 (GL261 cells [5]) was 120 µM. The “effect of MGMT inhibitor pretreatment on cell death” value (GL261 MGMT+ cells; GL261 MGMT+ pre-treated with lomeguatrib) was “potentiation of cell death”, the IC50 (GL261 MGMT+ cells; Mus musculus, GL261, 168 h) was > 1000 µM and the IC50 (D341 Med cells) was 460 µM. The “effect of MGMT inhibitor pretreatment on cytotoxicity” value (HCT116 cells; HCT116 pretreated with O6BG) was “negligible potentiation”, the IC50 (HCT116 cells; Homo sapiens, HCT-116, 168 h) was > 800 µM and the “effect of MGMT inhibitor pretreatment on cell death” value (U118MG cells) was “cell death potentiation”. The “revertant (mutated) colonies” value [6] was 35/96, the overall patient survival (glioblastoma) was 15 months and the “survival benefit vs RT alone” value (glioblastoma) was ≤ 8 month. For the same compound, the “white blood cell, lymphocyte and neutrophil counts (in words)” value [7] was “depletions in white blood cells, lymphocytes, and neutrophils”, the “mutagenicity (in words)” value [8] was “highly mutagenic” and the revertant colonies ([8]; wells per 96) was 95/96. The “half-life in vivo (t1/2)” value ([9]; human patients, human pharmacokinetics) was 1.5 to 2 h, the “cerebral spinal fluid concentration as percentage of plasma concentration” value ([9]; humans, average) was “about 20%” and the IC50 (RKO cells; Homo sapiens) was > 1000 µM. For the same compound, the “effect of MGMT inhibitor pretreatment on cell death” value (RKO cells; MGMT-expressing, MGMT inhibitor) was “cell death potentiation” and the O6-dG alkylation adducts (D54 cells) was “dose-dependent increase in methyl adducts”.
With C=CC=O [acrolein] the “DNA alkylation (in words)” value (linearized pBR322 DNA) was “no evidence of alkylation” and the “DNA interstrand cross-linking (in words)” value (linearized pBR322 DNA) was “interstrand cross-linking”.
In the case of CCn1nnc2c(C(N)=O)ncn2c1=O [Compound 2], the “cytotoxicity (in words)” value (T98G cells; 7 days) is reported as “much less active than TMZ”, the IC50 (U87 cells) is reported as 470 µM and the “cytotoxicity (in words)” value (U87 cells) is reported as “much less active than TMZ”.
In the case of CC(C)(C)n1nnc2c(C(N)=O)ncn2c1=O [Compound 5], the “cytotoxicity (in words)” value (T98G cells; 7 days) is reported as “inactive” and the “cytotoxicity (in words)” value (U87 cells) is reported as “inactive”.
In the case of C#CCn1nnc2c(C(N)=O)ncn2c1=O [Compound 10], the “efficacy in an intracranial efficacy model (in words)” value (GBM) is given as “limited efficacy”, the IC50 (GBM cell lines; all cell lines of the expanded GBM panel) is given as < 100 µM and the IC50 (T98G cells; [10]) is given as 77 µM. For the same compound, the “brain:serum ratio” value (BBB permeability) was 0.06 ± 0.01 ng/g:ng/mL, the half-life ([3]; PBS pH 7.4, 37 °C) was ~ 30 min and the “hydrolytic stability, percentage of prodrug remaining after 2 h” value ([3]; PBS pH 7.4, 37 °C) was 8%. The IC50 (U87 cells) was 29 µM.
In the case of CC(C)(C)Cn1nnc2c(C(N)=O)ncn2c1=O [Compound 6], the “cytotoxicity (in words)” value (T98G cells; 7 days) is reported as “inactive” and the “cytotoxicity (in words)” value (U87 cells) is reported as “inactive”.
With NC(=O)c1ncn2c(=O)[nH]nnc12 [Compound 1] the “cytotoxicity (in words)” value (T98G cells; 7 days) was “unable to induce cell death” and the “cytotoxicity (in words)” value (U87 cells) was “unable to induce cell death”.
With CC(C)n1nnc2c(C(N)=O)ncn2c1=O [Compound 4] the “cytotoxicity (in words)” value (T98G cells; 7 days) was “inactive” and the “cytotoxicity (in words)” value (U87 cells) was “inactive”.
In the case of NC(=O)c1ncn2c(=O)n(CCCl)nnc12 [MTZ, mitozolomide], the “cytotoxicity (in words)” value (T98G cells; 7 days) is reported as “robust cytotoxicity” and the “cytotoxicity (in words)” value (U87 cells) is reported as “robust cytotoxicity”.
In the case of COS(C)(=O)=O [MMS, methylmethanesulfonate], the “DNA alkylation (in words)” value (linearized pBR322 DNA) is reported as “cause DNA streaking”.
